Measurements gathered from unrelated publications.
Effect on: cell growth or viability

CCOC(=O)CC1SC(=NN=Cc2cccc(O)c2)NC1=O (centres unmarked)
CC50 (LLC-MK2; MTT; 96 h, pH 7.2): 614 µM

CCc1nc(-c2cnc3ccc(-c4ccccc4N)cc3c2)no1
CC50 (RD; ATP luminescence; 72 h): 21 µM

CN1CCc2c(c3ccccc3n2Cc2ccc(C(=O)NO)cc2)C1
CC50 (LLC-MK2; MTS; 48 h): > 20 µM

CCOC(=O)CC1SC(=NN=C2CCCc3ccccc32)NC1=O (centres unmarked)
CC50 (LLC-MK2; MTT; 96 h, pH 7.2): 280 µM

CCOC(=O)c1cnc2ccc(-c3ccc(C(C)C)cc3)cc2c1
CC50 (RD; ATP luminescence; 72 h): > 2.5 µM

CCC[C@H](NC(=O)[C@H](CC1CCCCC1)NC(=O)[C@@H](NC(=O)CC12CC3CC(CC(C3)C1)C2)C(C)(C)C)C(=O)C(=O)NC1CC1
CC50 (RD; neutral red): < 2 µM

O=C(CCCCCCC(=O)Nc1ccccc1)NO
CC50 (LLC-MK2; MTS; 48 h): 5.94 µM

O=c1[nH]cc(F)c(=O)[nH]1
CC50 (Caco-2; crystal violet; 72 h): 390 µM

CCN(CC)c1ccc(C(=O)NCCc2c(C)[nH]c3ccccc23)cc1
CC50 (C6 glioma): < 500 µM

CCC[C@H](NC(=O)[C@@H](NC(=O)[C@@H](NC(=O)CC12CC3CC(CC(C3)C1)C2)C(C)(C)C)C1CCCCC1)C(=O)C(=O)NC1CC1
CC50 (RD; neutral red): < 2 µM

CCOC(=O)c1csc(NN=Cc2cccc(OC)c2)n1
CC50 (LLC-MK2; MTT; 96 h, pH 7.2): 641 µM

Cc1cc2ccccc2n1CCNC(=O)c1ccc(N2CCOCC2)c(F)c1
CC50 (C6 glioma): < 500 µM

Cc1cn([C@H]2C[C@H](N=[N+]=[N-])[C@@H](CO)O2)c(=O)[nH]c1=O
CC50 (Caco-2; crystal violet; 72 h): 56.1 µM

CCOC(=O)c1csc(NN=C(C)c2ccccc2)n1
CC50 (LLC-MK2; MTT; 96 h, pH 7.2): 292 µM
